{"data": "Results from different studies", "target": "Bone morphogenetic protein receptor type-1A (BMPR1A, Homo sapiens, UniProt P36894)", "note": "Protocols differ between the studies behind these lines."}
{"SMILES": "O=C(O)[C@H]1[C@H](Cn2nnc3ccccc3c2=O)CC[C@@H]1C(=O)c1ccc(OCCC2CCOCC2)cc1", "assay": "binding, competition with immobilised ligand", "conditions": "1 µM", "remaining binding": "61%"}
{"SMILES": "CNC(=O)[C@@H]1CC[C@@H](n2c(-c3ccc4cnccc4c3)nc3ccc(C(=O)NCc4cccc(C(N)=O)c4)cc32)C1", "assay": "binding, competition with immobilised ligand", "conditions": "1 µM", "remaining binding": "92%"}
{"SMILES": "C[C@@H](c1ccc(-n2cnc3c(N)ncnc32)cc1)N1CCc2nn(C)c(Cc3ccccc3)c2C1=O", "assay": "binding, competition with immobilised ligand", "conditions": "0.1 µM", "remaining binding": "100%"}
{"SMILES": "COc1cccc(CNC(=O)c2nc3scc(COCc4ccc(C(=O)O)cc4)c3c(=O)[nH]2)c1", "assay": "cell-free assay, competition with immobilised ligand", "conditions": "1 µM", "remaining binding": "100%"}
{"SMILES": "C[C@H]1CCN(c2nccc(-c3cnn4ncccc34)n2)C1", "assay": "binding", "conditions": "1 µM", "remaining binding": "68%"}
{"SMILES": "c1cncc(-c2cccc(Nc3nccc(NC4CCCCC4)n3)c2)c1", "assay": "binding, competition with immobilised ligand", "conditions": "10 µM", "remaining binding": "73%"}
{"SMILES": "N[C@@H]1CCN(c2nccc(-c3cnn4ncccc34)n2)C1", "assay": "binding", "conditions": "1 µM", "remaining binding": "100%"}
{"SMILES": "O=C(NCCCN1CCOCC1)c1ccc(Nc2nccc(-c3cc4ccccc4s3)n2)cc1", "assay": "binding, competition with immobilised ligand", "conditions": "1 µM", "remaining binding": "78%"}
{"SMILES": "FC(F)(F)Oc1cccc(-c2cnc3ccc(-c4ccncc4)nn23)c1", "assay": "cell-free assay, competition with immobilised ligand", "conditions": "5 µM", "remaining binding": "81%"}
{"SMILES": "O=C(Nc1c[nH]nc1C(=O)NC1CCNCC1)c1cc(F)cc(F)c1", "assay": "binding, competition with immobilised ligand", "conditions": "1 µM", "remaining binding": "89%"}
{"SMILES": "C[C@@]1(Cc2ccc(C#N)cc2)C(=O)N(c2cc(Cl)cc(Cl)c2)c2ncc(C(=O)NC3(c4nc(C5CCC5)no4)CC3)n21", "assay": "binding, competition with immobilised ligand", "conditions": "1 µM", "remaining binding": "100%"}
{"SMILES": "O=C(c1ccc(Nc2nccc(-c3cc4ccccc4s3)n2)cc1)N1CCC(N2CCCC2)CC1", "assay": "binding, competition with immobilised ligand", "conditions": "1 µM", "remaining binding": "75%"}
{"SMILES": "CN(c1nccc(-c2cnn3ncccc23)n1)C1CC1", "assay": "binding", "conditions": "1 µM", "remaining binding": "78%"}
{"SMILES": "CC1=C(C#N)[C@@H](c2ccc3[nH]nc(C)c3c2)C(C#N)=C(c2ccc(Cl)cc2)N1", "assay": "binding, competition with immobilised ligand", "conditions": "1 µM", "remaining binding": "98.6%"}
{"SMILES": "CN(CCCC(F)(F)F)c1nccc(-c2cnn3ncccc23)n1", "assay": "binding", "conditions": "1 µM", "remaining binding": "83%"}
{"SMILES": "c1ccc(N2CCN(Cc3nc4ccccc4[nH]3)CC2)nc1", "assay": "binding, competition with immobilised ligand", "conditions": "1 µM", "remaining binding": "86%"}
{"SMILES": "O=C(c1ccc(Nc2ncc(Cl)c(-c3cc4ccccc4s3)n2)cc1)N1CCC(N2CCCC2)CC1", "assay": "binding, competition with immobilised ligand", "conditions": "1 µM", "remaining binding": "60%"}
{"SMILES": "CC(=O)N1CCC(c2ccc(C(=O)NC(=N)N)cc2C(F)(F)F)CC1", "assay": "binding, competition with immobilised ligand", "conditions": "1 µM", "remaining binding": "100%"}
{"SMILES": "CN(C)c1nccc(-c2cnn3ncccc23)n1", "assay": "binding", "conditions": "1 µM", "remaining binding": "81%"}
{"SMILES": "C=CC(=O)N1CCC(C(=O)NCC(=O)N2CCN(c3nc(-c4cnc(N)nc4C(F)F)nc(N4CCOCC4)n3)CC2)CC1", "assay": "binding, competition with immobilised ligand", "conditions": "1 µM", "remaining binding": "80%"}
